The source of these data is ChEMBL document CHEMBL2380254, “Optimization of tocotrienols as antiproliferative and antimigratory leads” (Eur J Med Chem, 2013).

Common to all, as to format: functional
One test concerns BT-549. The test is described as follows: Growth inhibition of human BT549 cells assessed as cell growth at 10 uM after 48 hrs by sulforhodamine B assay. The following applies: BT-549, 48 h, read-out: Activity. In a few lines: (§1)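 NCI-60 single-dose screen at 10 µM: cells in RPMI 1640 with 5% FBS, preincubated 24 h, then exposed 48 h at 37 °C. TCA fixation (16% final for suspension cells), SRB staining, absorbance 515 nm. Percent growth relative to time-zero and untreated control plates; negative values indicate cell kill.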

The test system of a further test is OVCAR-8. The test is described as follows: Growth inhibition of human OVCAR8 cells assessed as cell growth at 10 uM after 48 hrs by sulforhodamine B assay. Particulars: OVCAR-8, 48 h, read-out: Activity. In a few lines: (§2)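 Single-dose NCI-60 screen: adherent cells in RPMI 1640 with 5% FBS were exposed to 10 µM for 48 h at 37 °C after a 24 h preincubation. They were fixed in situ with cold TCA (10% final), stained with 0.4% SRB in 1% acetic acid, solubilized in 10 mM Tris base, and read at 515 nm. Percent growth was taken relative to time-zero and control plates.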
(Sulforhodamine B stains cellular protein and so reports cell mass.)

The next test concerns SK-MEL-2. Kind of test: Growth inhibition of human SK-MEL-2 cells assessed as cell growth at 10 uM after 48 hrs by sulforhodamine B assay. Particulars: SK-MEL-2, 48 h, read-out: Activity. In a few lines:
as §2

The next test deals with LOX IMVI. Kind of test: Growth inhibition of human LOXIMVI cells assessed as cell growth at 10 uM after 48 hrs by sulforhodamine B assay. The following applies: read-out: Activity. In a few lines:
as §1

A further test relates to HCT-15. The test is described as follows: Growth inhibition of human HCT15 cells assessed as cell growth at 10 uM after 48 hrs by sulforhodamine B assay. Particulars: HCT-15, 48 h, read-out: Activity. In a few lines: as §1
For another test, the system named is NCI-H522. Kind of test: Growth inhibition of human NCI-H522 cells assessed as cell growth at 10 uM after 48 hrs by sulforhodamine B assay. The following applies: NCI-H522, 48 h, read-out: Activity. In a few lines: as §2
For a further test, the system named is NCI-H322M. Kind of test: Growth inhibition of human NCI-H322M cells assessed as cell growth at 10 uM after 48 hrs by sulforhodamine B assay. The following applies: read-out: Activity. In a few lines:
as §2

A further test concerns HOP-62. The test is described as follows: Growth inhibition of human HOP62 cells assessed as cell growth at 10 uM after 48 hrs by sulforhodamine B assay. The following applies: HOP-62, 48 h, read-out: Activity. In a few lines: as §1
Another test relates to RPMI-8226. Kind of test: Growth inhibition of human RPMI8226 cells assessed as cell growth at 10 uM after 48 hrs by sulforhodamine B assay. Particulars: RPMI-8226, 48 h, read-out: Activity. In a few lines: (§3)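 Single 10 µM dose applied to suspension cells in RPMI 1640 with 5% FBS and 2 mM L-glutamine for 48 h at 37 °C. Settled cells were fixed with 80% TCA (16% final), stained with SRB, and read at 515 nm. Percent growth was calculated against time-zero and untreated control optical densities.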

The next test has as its system MOLT-4. Kind of test: Growth inhibition of human MOLT4 cells assessed as cell growth at 10 uM after 48 hrs by sulforhodamine B assay. Particulars: MOLT-4, 48 h, read-out: Activity. In a few lines: as §3

As to `CC(C)=CCC/C(C)=C/CC/C(C)=C/CC[C@]1(C)CCc2c3c(cc(C)c2O1)OCN(CCCCCCCCCCO)C3`, the growth at 10 µM in the test with BT-549 was found to be 102%; in the test with OVCAR-8 it was 74.6%; in the test on SK-MEL-2, 86.4%; with LOX IMVI, 87.3%; in the test with HCT-15 it was 96.9%; with NCI-H522, 86%. In addition, the growth at 10 µM with NCI-H322M amounted to 104%; in the test with HOP-62 it was 107%; in the test on RPMI-8226 it was 63.2%; with MOLT-4 it was 67.6%.
For the compound `CC(C)=CCC/C(C)=C/CC/C(C)=C/CC[C@]1(C)CCc2c3c(c(C)c(C)c2O1)OCN(CCCCCCCCCCCCO)C3`, the growth at 10 µM in the test with BT-549 is 127%; with OVCAR-8 it was 100%; in the test with SK-MEL-2, 76.8%; with LOX IMVI it was 100%; in the test with HCT-15, 100%; in the test on NCI-H522 it was 69.5%. Also, the growth at 10 µM with NCI-H322M was found to be 90.7%; in the test on HOP-62, 104%; with RPMI-8226, 87%; in the test with MOLT-4, 90.5%.
